Source: ChEMBL document CHEMBL4373708 (J Med Chem, 2019)

Experiments:
Chloride anion exchanger = target: T1, Chloride anion exchanger (Mus musculus, UniProt Q9WVC8); assay: Inhibition of mouse slc26a3 expressed in FRT cells co-expressing EYFP-H148Q/I152L/F46L assessed as reduction in protein-mediated chloride/iodide exchange preincubated for 10 mins followed by NaI-substituted PBS addition and measured by YFP-based fluorescence assay; type: cell-based
T1 sequence (Q9WVC8 whole entry): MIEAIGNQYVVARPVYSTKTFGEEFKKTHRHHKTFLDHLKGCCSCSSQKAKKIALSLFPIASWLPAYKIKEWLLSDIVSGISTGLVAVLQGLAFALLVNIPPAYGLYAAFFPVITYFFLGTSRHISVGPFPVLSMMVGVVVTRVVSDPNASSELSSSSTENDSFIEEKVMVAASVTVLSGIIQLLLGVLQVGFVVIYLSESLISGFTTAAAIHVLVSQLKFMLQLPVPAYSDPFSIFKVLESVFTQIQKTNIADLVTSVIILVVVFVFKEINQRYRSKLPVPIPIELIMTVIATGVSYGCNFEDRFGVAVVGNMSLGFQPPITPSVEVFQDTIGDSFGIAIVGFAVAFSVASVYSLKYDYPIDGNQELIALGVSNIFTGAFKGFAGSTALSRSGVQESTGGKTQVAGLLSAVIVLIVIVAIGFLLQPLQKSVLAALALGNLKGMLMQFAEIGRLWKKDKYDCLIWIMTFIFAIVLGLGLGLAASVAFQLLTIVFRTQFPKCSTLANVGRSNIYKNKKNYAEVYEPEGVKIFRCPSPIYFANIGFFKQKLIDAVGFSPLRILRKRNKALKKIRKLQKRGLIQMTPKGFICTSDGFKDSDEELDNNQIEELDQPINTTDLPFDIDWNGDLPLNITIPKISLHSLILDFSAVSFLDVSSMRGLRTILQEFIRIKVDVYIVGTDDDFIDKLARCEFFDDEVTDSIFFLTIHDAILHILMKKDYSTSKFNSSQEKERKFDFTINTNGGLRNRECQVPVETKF
How it was run: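 Chloride/iodide exchange was assayed in FRT cells co-expressing murine slc26a3 and EYFP-H148Q/I152L/F46L. Cells in PBS received iodide-substituted PBS (NaCl replaced by 140 mM NaI), and the fluorescence quenching rate was measured. Concentration–inhibition data were fitted to a single-site model for IC50. Data are representative of 3 replicates.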

[1] = Tmax in mouse at 5 mg/kg, ip by LC-MS analysis; type: ADME, organism-based; conditions: in vivo
How it was run: (§1)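 Single intraperitoneal or oral dose in mice at 5 mg/kg (vehicle: saline with 5% DMSO and 10% Kolliphor HS 15) or 10 mg/kg (vehicle: PBS with 5% DMSO and 20% (2-hydroxypropyl)-β-cyclodextrin). Blood taken by retroorbital puncture at set times, serum separated by centrifugation at 4000 g for 20 min at 24 °C, compound quantified by LC/MS.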

[2] = AUC in mouse at 5 mg/kg, ip by LC-MS analysis; type: ADME, organism-based; conditions: in vivo; how it was run: as §1
[3] = Time at which serum concentration stays above in vitro IC50 for inhibition of mouse slc26a3 expressed in FRT cells in mouse at 5 mg/kg, po or ip by LC-MS analysis; type: organism-based; conditions: in vivo; how it was run: as §1
[4] = Tmax in mouse at 5 mg/kg, po by LC-MS analysis; type: ADME, organism-based; conditions: in vivo; how it was run: as §1
[5] = Cmax in mouse at 5 mg/kg, ip by LC-MS analysis; type: ADME, organism-based; parameters: dose 5 mg/kg, route intraperitoneal; conditions: in vivo; how it was run: as §1
[6] = AUC in mouse at 5 mg/kg, po by LC-MS analysis; type: ADME, organism-based; conditions: in vivo; how it was run: as §1
[7] = Cmax in mouse at 5 mg/kg, po by LC-MS analysis; type: ADME, organism-based; parameters: dose 5 mg/kg, route oral; conditions: in vivo; how it was run: as §1

IC50 (Chloride anion exchanger)	Compound	further results
15 µM	Cc1cc(C)cc(COc2ccc3c(C)c(CC(=O)O)c(=O)oc3c2C)c1	–
1.5 µM	CCCCOc1ccc2c(C)c(CC(=O)O)c(=O)oc2c1C	–
1 µM	Cc1c(CC(=O)O)c(=O)oc2c(C)c(OCc3cccc(Cl)c3)ccc12	–
> 5 µM	Cc1c(CC(=O)O)c(=O)oc2c(C)c(OCc3cccc(C(F)(F)F)n3)ccc12	–
> 5 µM	Cc1c(OCc2cccc(Br)c2)ccc2cc(C(N)=O)c(=O)oc12	–
–	Cc1c(CC(=O)O)c(=O)oc2c(C)c(OCc3cccc(Br)c3)ccc12	Tmax [1]: 1.5 h; AUC [2]: 231 µM·h; Time [3]: >= 24 hr; Tmax [4]: 5.8 h; Cmax [5]: 24.3 µM; AUC [6]: 124 µM·h; Cmax [7]: 9.4 µM
> 5 µM	Cc1c(CC(=O)O)c(=O)oc2c(C)c(OCc3cccc(CO)n3)ccc12	–
18 µM	Cc1c(CC(=O)O)c(=O)oc2c(C)c(OCc3ccccc3Cl)ccc12	–
> 5 µM	Cc1c(CC(=O)O)c(=O)oc2c(C)c(OS(=O)(=O)c3cccc(Cl)c3)ccc12	–
> 5 µM	Cc1c(CC(=O)O)c(=O)oc2c(C)c(OCc3ccc(I)cc3)ccc12	–
> 5 µM	CCCOc1ccc2c(C)c(CC(=O)O)c(=O)oc2c1C	–
> 5 µM	Cc1c(CC(=O)O)c(=O)oc2c(C)c(OCCC(=O)O)ccc12	–
0.9 µM	Cc1c(CC(=O)O)c(=O)oc2c(C)c(OCc3cccc(F)c3)ccc12	–
> 5 µM	Cc1c(OCc2cccc(Br)c2)ccc2cc(C(=O)O)c(=O)oc12	–
0.45 µM	Cc1c(OCc2cccc(Br)c2)ccc2cc(C(=O)NO)c(=O)oc12	–
> 5 µM	Cc1c(CC(=O)O)c(=O)oc2c(C)c(OCc3ccc(Cl)cc3)ccc12	–
0.5 µM	Cc1cccc(COc2ccc3c(C)c(CC(=O)O)c(=O)oc3c2C)c1	–

IC50 (Chloride anion exchanger)	Compound	further results
> 5 µM	Cc1c(CC(=O)O)c(=O)oc2c(C)c(OCc3cccnc3)ccc12	–
> 5 µM	Cc1c(OCc2cccc(I)c2)ccc2cc(C(=O)O)c(=O)oc12	–
10 µM	Cc1c(CC(=O)O)c(=O)oc2c(C)c(OCc3ccccc3Br)ccc12	–
> 5 µM	Cc1cccc(S(=O)(=O)Oc2ccc3c(C)c(CC(=O)O)c(=O)oc3c2C)c1	–
> 5 µM	Cc1c(CC(=O)O)c(=O)oc2c(C)c(OCc3ccccn3)ccc12	–
> 5 µM	Cc1c(CCC(=O)O)c(=O)oc2c(C)c(OCc3cccc(I)c3)ccc12	–
0.06 µM	Cc1c(CC(=O)O)c(=O)oc2c(C)c(OCc3cc(F)cc(C(F)(F)F)c3)ccc12	–
> 5 µM	C=CCOc1ccc2c(C)c(CC(=O)O)c(=O)oc2c1C	–
> 5 µM	Cc1c(CC(=O)O)c(=O)oc2c(C)c(OCCn3cccc3)ccc12	–
> 5 µM	Cc1c(CC(=O)O)c(=O)oc2c(C)c(OCCc3cccc(C(F)(F)F)c3)ccc12	–
> 5 µM	Cc1c(CC(=O)O)c(=O)oc2c(C)c(OCc3ccncc3)ccc12	–
> 5 µM	Cc1c(CC(=O)O)c(=O)oc2c(C)c(OCc3ccc(Br)cc3)ccc12	–
> 5 µM	COCCOc1ccc2c(C)c(CC(=O)O)c(=O)oc2c1C	–
> 5 µM	Cc1c(CCC(=O)O)c(=O)oc2c(C)c(OCc3cccc(Br)c3)ccc12	–
0.3 µM	Cc1c(CC(=O)O)c(=O)oc2c(C)c(OCc3cc(C(F)(F)F)cc(C(F)(F)F)c3)ccc12	–
1 µM	CCCCCOc1ccc2c(C)c(CC(=O)O)c(=O)oc2c1C	–
3.3 µM	Cc1c(CC(N)=O)c(=O)oc2c(C)c(OCc3cccc(Br)c3)ccc12	–
